According to ChEMBL document CHEMBL4257595, “Improving the Selectivity of PACE4 Inhibitors through Modifications of the P1 Residue” (J Med Chem, 2018):
Activity calls are given as the source filed them. The rule behind the calls is not given here. Square brackets hold non-standard residues; d marks the D form. Peptide text beside a SMILES is read from it. * marks the point of attachment. NH(4-amidinobenzyl) = N=C(N)c1ccc(CN*)cc1

Tests used:
DU-145 [1] = test: Antiproliferative activity against human DU145 cells after 72 hrs by MTT assay; type: functional, cell-based
Method in brief: (§1)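 MTT proliferation read-out. DU145 cultured in RPMI-1640 with 5% FBS; LNCaP cultured in RPMI-1640 with 10% FBS. IC50 calculated from dose-response curves.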

Homo sapiens = organism: Homo sapiens; test: Selectivity ratio of Ki for recombinant human furin to Ki for recombinant human PACE4
Method in brief: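 Ratio of Ki values. Furin Ki measured at 0.54 nM enzyme in Hepes pH 7.5; PACE4 Ki measured at 20.18 nM enzyme in Bis-Tris pH 6.5. Both used 100 µM pGlu-RTKR-AMC with fluorescence at ex 370 / em 460 nm, and Ki came from Cheng-Prusoff (Morrison's equation for one PACE4 value).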

Furin = Furin (Homo sapiens, UniProt P09958); test: Inhibition of recombinant human furin using pGlu-Arg-Thr-Lys-Arg-AMC peptide as substrate by spectrofluorometry
Sequence of Furin (P09958 whole entry): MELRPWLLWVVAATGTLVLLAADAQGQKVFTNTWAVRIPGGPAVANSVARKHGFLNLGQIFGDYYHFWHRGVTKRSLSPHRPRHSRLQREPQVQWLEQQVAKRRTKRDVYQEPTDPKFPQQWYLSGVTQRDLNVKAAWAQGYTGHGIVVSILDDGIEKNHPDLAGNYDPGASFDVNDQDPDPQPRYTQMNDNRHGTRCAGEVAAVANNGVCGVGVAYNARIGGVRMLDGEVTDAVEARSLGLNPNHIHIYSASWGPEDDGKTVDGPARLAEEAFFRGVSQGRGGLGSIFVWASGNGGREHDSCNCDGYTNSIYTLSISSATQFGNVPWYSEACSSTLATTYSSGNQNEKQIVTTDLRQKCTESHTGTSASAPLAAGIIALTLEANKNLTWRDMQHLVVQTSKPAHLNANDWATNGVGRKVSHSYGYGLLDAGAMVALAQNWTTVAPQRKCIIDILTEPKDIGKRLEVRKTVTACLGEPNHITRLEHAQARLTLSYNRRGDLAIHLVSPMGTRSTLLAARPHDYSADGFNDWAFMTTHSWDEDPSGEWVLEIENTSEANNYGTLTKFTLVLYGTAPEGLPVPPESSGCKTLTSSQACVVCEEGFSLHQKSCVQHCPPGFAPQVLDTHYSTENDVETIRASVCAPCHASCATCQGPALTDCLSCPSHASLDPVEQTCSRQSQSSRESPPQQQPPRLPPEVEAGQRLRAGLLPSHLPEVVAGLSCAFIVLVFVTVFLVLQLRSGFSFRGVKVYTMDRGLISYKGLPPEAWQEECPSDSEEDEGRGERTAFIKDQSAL
Method in brief: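 Recombinant human furin at 0.54 nM (Km 5.040 µM) in 100 mM Hepes pH 7.5, 1 mM CaCl2, 1 mM β-mercaptoethanol and 1.8 mg/mL BSA. Substrate pGlu-RTKR-AMC at 100 µM per well. Fluorescence read at ex 370 / em 460 nm. Ki derived by Cheng-Prusoff.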

LNCaP [2] = test: Antiproliferative activity against human LNCAP cells after 72 hrs by MTT assay; type: functional, cell-based; method in brief: as §1
[3] = target: T1, Proprotein convertase subtilisin/kexin type 6 (Homo sapiens, UniProt P29122); test: Inhibition of recombinant human PACE4 using pGlu-Arg-Thr-Lys-Arg-AMC peptide as substrate by spectrofluorometry
T1 sequence (P29122 whole entry): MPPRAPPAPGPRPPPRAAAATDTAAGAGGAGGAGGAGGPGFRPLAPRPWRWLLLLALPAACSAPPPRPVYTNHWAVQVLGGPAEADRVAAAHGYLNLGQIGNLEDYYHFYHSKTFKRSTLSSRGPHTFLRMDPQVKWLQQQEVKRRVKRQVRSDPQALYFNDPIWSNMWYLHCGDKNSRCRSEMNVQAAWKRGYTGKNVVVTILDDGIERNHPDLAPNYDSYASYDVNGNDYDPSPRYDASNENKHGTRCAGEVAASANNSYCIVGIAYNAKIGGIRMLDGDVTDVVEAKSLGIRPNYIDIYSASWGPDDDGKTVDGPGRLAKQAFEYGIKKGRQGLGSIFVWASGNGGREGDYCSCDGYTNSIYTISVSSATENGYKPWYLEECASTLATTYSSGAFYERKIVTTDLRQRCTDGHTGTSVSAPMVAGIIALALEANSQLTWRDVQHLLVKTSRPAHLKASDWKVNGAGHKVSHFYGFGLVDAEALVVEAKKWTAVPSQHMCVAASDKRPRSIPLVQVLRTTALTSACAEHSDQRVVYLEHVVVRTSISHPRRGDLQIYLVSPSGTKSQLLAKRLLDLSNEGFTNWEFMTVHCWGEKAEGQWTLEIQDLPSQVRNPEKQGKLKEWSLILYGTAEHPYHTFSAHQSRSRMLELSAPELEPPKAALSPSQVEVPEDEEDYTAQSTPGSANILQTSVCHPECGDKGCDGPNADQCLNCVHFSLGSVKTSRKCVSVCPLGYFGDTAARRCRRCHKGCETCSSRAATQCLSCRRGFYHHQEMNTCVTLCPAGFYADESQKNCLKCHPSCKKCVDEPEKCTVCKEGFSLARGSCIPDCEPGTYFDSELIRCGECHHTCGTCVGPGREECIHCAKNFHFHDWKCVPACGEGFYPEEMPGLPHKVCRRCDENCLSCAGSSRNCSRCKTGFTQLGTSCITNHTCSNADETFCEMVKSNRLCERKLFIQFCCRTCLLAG

[4] = Drug uptake in human DU145 cells at 1 uM after 48 hrs using FITC-labeled compounds by propidium iodide/ trypan blue-dual staining based flow cytometry; type: ADME, cell-based; details: du-145, 1 h, in the assay text read “1 hr” for “48 hrs”
Method in brief: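 DU145 cells plated at 200000 per 100 mm dish and grown 48 h at 37 °C. FITC-labelled analogue added at 1 µM for 1 h at 37 °C. Cells harvested with 0.05% trypsin and washed in PBS. PI added at 10 µg/mL final just before acquisition. A parallel set was quenched with 0.04% trypan blue. Flow cytometry on ≥10000 events with 488/638 nm lasers.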

[5] = Half life in human plasma; type: ADME, cell-free
DU-145 [6] = test: Antiproliferative activity against human DU145 cells at <150 uM after 72 hrs by MTT assay; type: functional, cell-based
Method in brief: (§2)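 Doses tested up to 150 µM. MTT read-out on DU145 (RPMI-1640, 5% FBS) or LNCaP (RPMI-1640, 10% FBS).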

LNCaP [7] = test: Antiproliferative activity against human LNCAP cells at <150 uM after 72 hrs by MTT assay; type: functional, cell-based; method in brief: as §2
[8] = Homo sapiens, DU-145, 72 h, read-out: IC50
[9] = Homo sapiens, LNCaP, 72 h, read-out: IC50

Row | IC50 (DU-145 [1]; [8]) [nM] | Ratio Ki (Homo sapiens) | Ki (Furin) [nM] | IC50 (LNCaP [2]; [9]) [nM] | Ki [3] [nM] | Molecule | also measured
1 | 110000 | 2 | 60 | 125000 | 32 | CC(=O)N[C@H](CC(C)C)C(=O)N[C@@H](CC(C)C)C(=O)N[C@@H](CC(C)C)C(=O)N[C@@H](CC(C)C)C(=O)N[C@@H](CCCNC(=N)N)C(=O)N[C@H](C(=O)N[C@@H](CCCCN)C(=O)NCC#CCNC(=N)N)C(C)C | 
2 |  |  |  |  |  | CC(C)C[C@H](NC(=O)[C@H](CC(C)C)NC(=O)[C@H](CC(C)C)NC(=O)[C@@H](CC(C)C)NC(=O)CCN)C(=O)N[C@@H](CCCNC(=N)N)C(=O)N[C@H](C(=O)N[C@@H](CCCCN)C(=O)NCc1ccc(C(=N)N)cc1)C(C)C | Drug uptake [4]: Active
3 |  | 2 |  |  |  | CC(=O)N[C@H](CC(C)C)C(=O)N[C@@H](CC(C)C)C(=O)N[C@@H](CC(C)C)C(=O)N[C@@H](CC(C)C)C(=O)N[C@@H](CCCNC(=N)N)C(=O)N[C@H](C(=O)N[C@@H](CCCCN)C(=O)NCc1ccc(C(=N)N)cc1)C(C)C (Ac-[dL]LLLRVK-{NH(4-amidinobenzyl)}) | 
4 | 130000 | 8 | 21.5 | 140000 | 2.6 | CC(=O)N[C@H](CC(C)C)C(=O)N[C@@H](CC(C)C)C(=O)N[C@@H](CC(C)C)C(=O)N[C@@H](CC(C)C)C(=O)N[C@@H](CCCNC(=N)N)C(=O)N[C@H](C(=O)N[C@@H](CCCCN)C(=O)NCc1ccc(C(=N)N)nc1)C(C)C | 
5 | 25000 |  |  | 45000 |  | Ac-LLLLRVKR-NH2 | half-life [5]: 1.7 h
6 | 69000 | 2 | 600 | 230000 | 240 | CC(=O)N[C@H](CC(C)C)C(=O)N[C@@H](CC(C)C)C(=O)N[C@@H](CC(C)C)C(=O)N[C@@H](CC(C)C)C(=O)N[C@@H](CCCNC(=N)N)C(=O)N[C@H](C(=O)N[C@@H](CCCCN)C(=O)NCc1c(F)c(F)c(C(=N)N)c(F)c1F)C(C)C | 
7 |  |  | 250 |  | 190 | CC(=O)N[C@H](CC(C)C)C(=O)N[C@@H](CC(C)C)C(=O)N[C@@H](CC(C)C)C(=O)N[C@@H](CC(C)C)C(=O)N[C@@H](CCCNC(=N)N)C(=O)N[C@H](C(=O)N[C@@H](CCCCN)C(=O)N[C@H](CO)CCCNC(=N)N)C(C)C | Activity (DU-145 [6]): inactive; Activity (LNCaP [7]): inactive
8 | 40000 | 3 | 38 | 210000 | 13 | CC(=O)N[C@H](CC(C)C)C(=O)N[C@@H](CC(C)C)C(=O)N[C@@H](CC(C)C)C(=O)N[C@@H](CC(C)C)C(=O)N[C@@H](CCCNC(=N)N)C(=O)N[C@H](C(=O)N[C@@H](CCCCN)C(=O)NC/C=C/CNC(=N)N)C(C)C | 
9 | 50000 | 5 | 240 | 113000 | 53 | CC(=O)N[C@H](CC(C)C)C(=O)N[C@@H](CC(C)C)C(=O)N[C@@H](CC(C)C)C(=O)N[C@@H](CC(C)C)C(=O)N[C@@H](CCCNC(=N)N)C(=O)N[C@H](C(=O)N[C@@H](CCCCN)C(=O)NCc1ccc(C(=N)N)c(O)c1)C(C)C | 
10 |  |  |  |  |  | CC(C)C[C@H](NC(=O)[C@H](CC(C)C)NC(=O)[C@H](CC(C)C)NC(=O)[C@@H](CC(C)C)NC(=O)CCN)C(=O)N[C@@H](CCCNC(=N)N)C(=O)N[C@H](C(=O)N[C@@H](CCCCN)C(=O)NCc1ccc(C(=N)N)nc1)C(C)C | Drug uptake [4]: Active
11 |  | 1 | 825 |  | 700 | CC(=O)N[C@H](CC(C)C)C(=O)N[C@@H](CC(C)C)C(=O)N[C@@H](CC(C)C)C(=O)N[C@@H](CC(C)C)C(=O)N[C@@H](CCCNC(=N)N)C(=O)N[C@H](C(=O)N[C@@H](CCCCN)C(=O)NCc1ccc2c(N)n[nH]c2c1)C(C)C | IC50 (DU-145 [1]; du-145): Nd(Insoluble); IC50 (LNCaP [2]; lncap): Nd(Insoluble)
12 | 61000 | 4 | 60 | 58000 | 14 | CC(=O)N[C@H](CC(C)C)C(=O)N[C@@H](CC(C)C)C(=O)N[C@@H](CC(C)C)C(=O)N[C@@H](CC(C)C)C(=O)N[C@@H](CCCNC(=N)N)C(=O)N[C@H](C(=O)N[C@@H](CCCCN)C(=O)NCc1ccc(C(=N)N)c(N)c1)C(C)C | 
13 |  | 1 | 614 |  | 500 | CC(=O)N[C@H](CC(C)C)C(=O)N[C@@H](CC(C)C)C(=O)N[C@@H](CC(C)C)C(=O)N[C@@H](CC(C)C)C(=O)N[C@@H](CCCNC(=N)N)C(=O)N[C@H](C(=O)N[C@@H](CCCCN)C(=O)NCc1ccc2c(N)noc2c1)C(C)C | IC50 (DU-145 [1]; du-145): Nd(Insoluble); IC50 (LNCaP [2]; lncap): Nd(Insoluble)
14 |  | 32 |  |  |  | CC(=O)N[C@H](CC(C)C)C(=O)N[C@@H](CC(C)C)C(=O)N[C@@H](CC(C)C)C(=O)N[C@@H](CC(C)C)C(=O)N[C@@H](CCCNC(=N)N)C(=O)N[C@H](C(=O)N[C@@H](CCCCN)C(=O)N[C@@H](CCCNC(=N)N)C(N)=O)C(C)C | 
15 | 80000 | 2 | 41 | 80000 | 17 | CC(=O)N[C@H](CC(C)C)C(=O)N[C@@H](CC(C)C)C(=O)N[C@@H](CC(C)C)C(=O)N[C@@H](CC(C)C)C(=O)N[C@@H](CCCNC(=N)N)C(=O)N[C@H](C(=O)N[C@@H](CCCCN)C(=O)NCCc1ccc(C(=N)N)cc1)C(C)C | 
